T cruzi HTS: inhibitors of intracellular Trypanosoma cruzi; AID 651903; 22,000 compounds, 4.9% hits; intracellular Trypanosoma cruzi in host cells, plate reader; activity score (inhibition), % at 5.01 µM; in the data active means activity score above about 55%; inconclusive means no clear call, values can overlap the other calls;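 further: parasites and compound incubated about four days before reading; 0% = median of neutral control wells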
INS-1E rescue: preserves ATP levels in cytokine-treated INS-1E cells; INS-1E cytokine-induced death, ATP luminescence, 48 h; normalised: neutral wells 0, positive control 100; protection from cytokine-induced ATP loss, % at 10 µM; 20,000 compounds, 0.1% hits; AID 488910;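 active means mean replicate protection from cytokine-induced ATP loss at least 50% and at least 75% of replicates each reaching 50%; inconclusive means meets only one of the two criteria, mean or replicate share; inactive means fails both the mean and replicate share criteria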
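assay system = INS-1E rat insulinoma cells | amount = 8000 cells per well | medium = phenol-red-free RPMI with 5% fetal bovine serum | doses = one compound concentration, pin transfer | timing = 48 h cytokine plus compound treatment, 10 min reagent incubation | also added = IL-1β, TNF-α and IFN-γ cytokine mix | signal = CellTiter-Glo luminescence measuring cellular ATP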
A1 apoptosis 2: A1 inhibition read as caspase activation; MEF A1-2A-BIM cells, caspase-Glo luminescence, 3 h; percent of clofoctol response, DMSO zero; caspase activation, % (no concentration beside the values); 24,000 tested, under 10 active; AID 2465; in the data active means caspase activation above about 5.9%; inconclusive means no clear call, values can overlap the other calls; inactive means below about 2.2%
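Material: A1-2A-BIM-expressing MEF cells. Buffer or medium: RPMI-1640 plus 10% FBS. Incubation: cells settled overnight, compound exposure 3 h at 37 °C, 5% CO2. Signal: Caspase-Glo 3/7 luminescence, 1 h at room temperature.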
Starred values were filed as active, the others as inactive; ? = inconclusive; · = no result given. The sample as a whole holds a higher share of hits than the screen did.

SMILES	T cruzi HTS	INS-1E rescue	A1 apoptosis 2
COc1ccc(S(=O)(=O)Nc2ccc3c(c2)CC(=O)N([C@H](C)CO)C[C@@H](C)[C@H](CN(C)Cc2ccc(C(=O)Nc4ccccc4N)cc2)O3)cc1	·	·	-1
Cc1ncc(CO)c(/C=N/NC(=O)CCCCCCC(=O)O)c1O	-9	0	-1
CN(CCO)c1ccc(/C=N/NC(=O)CCCCCCC(=O)NO)cc1	·	·	2
CCCNc1ncnc2ccccc12	·	·	0
COC(=O)CCCCCCC(=O)N/N=C/CC1=C(C)CCCC1(C)C	-3	9	-1
C[C@@H]1CN([C@H](C)CO)C(=O)c2cccc(NC(=O)Nc3ccc(C(F)(F)F)cc3)c2O[C@@H]1CN(C)Cc1ccc(C(F)(F)F)cc1	89*	-37	-1
C[C@H](CO)N1C[C@H](C)[C@@H](CN(C)Cc2ccc(C(F)(F)F)cc2)Oc2ccc(NC(=O)Nc3ccc(F)cc3)cc2C1=O	12	-62	0
C[C@@H]1CN([C@@H](C)CO)C(=O)c2cccc(NC(=O)c3nc4ccccc4s3)c2O[C@@H]1CN(C)S(=O)(=O)c1ccc(F)cc1	35	-11	-1
O=C(CCCCCC(=O)Nc1ccccc1O)N/N=C/c1ccccc1OCCO	-12	8	·
C[C@H]1CN([C@@H](C)CO)C(=O)c2cccc(NS(=O)(=O)c3ccccc3)c2O[C@H]1CN(C)Cc1ccc(C(F)(F)F)cc1	31	0	·
C[C@@H]1CN([C@@H](C)CO)C(=O)Cc2cc(NC(=O)Nc3ccc(F)cc3)ccc2O[C@@H]1CN(C)Cc1ccc(-c2ccccc2)cc1	61*	-6	-1
C=CCNC(=O)[C@H]1[C@@H]2C(=O)O[C@@H](c3ccccc3)[C@@H](c3ccccc3)N2[C@@H](c2ccc(O)cc2)[C@]12C(=O)Nc1ccc(C#CC3(O)CCCCCC3)cc12	·	·	-1
Cc1noc(C)c1S(=O)(=O)Nc1ccc2c(c1)CC(=O)N([C@@H](C)CO)C[C@H](C)[C@H](CN(C)Cc1ccc(C(F)(F)F)cc1)O2	41	2	·
C[C@@H](O)[C@@H](O)[C@@H](O)C/C=N/NC(=O)CCCCCC(=O)Nc1ccccc1O	-20	-9	-1
O=C(N/N=C/c1cc(Br)cc([N+](=O)[O-])c1O)c1ccccn1	4	8	-3
C[C@@H]1CCCCO[C@@H](CN(C)C(=O)Nc2ccc3c(c2)OCO3)[C@@H](C)CN([C@@H](C)CO)C(=O)c2cc(NC(=O)Nc3ccc(C(F)(F)F)cc3)ccc2O1	·	·	0
C[C@@H]1CCCCO[C@H](CN(C)CC2CCCCC2)[C@@H](C)CN([C@H](C)CO)C(=O)c2cc(NC(=O)Nc3ccc(C(F)(F)F)cc3)ccc2O1	70*	-59	1
O=C(CCCCCC(=O)Nc1ccccc1O)N/N=C/c1cccs1	·	·	0
C[C@@H]1CN([C@@H](C)CO)C(=O)c2cccc(NC(=O)c3nc4ccccc4s3)c2O[C@H]1CN(C)Cc1ccccc1	37	-14	0
C[C@H]1CN([C@@H](C)CO)C(=O)Cc2cc(NC(=O)Nc3cccc4ccccc34)ccc2O[C@H]1CN(C)Cc1ccc(C(=O)Nc2ccccc2N)cc1	74*	-9	0
C[C@@H]1CN([C@@H](C)CO)C(=O)c2cccc(NC(=O)NC3CCCCC3)c2O[C@H]1CN(C)Cc1ccc(C(F)(F)F)cc1	85*	-6	·
O=C(N/N=C/c1c(O)cc(O)cc1O)c1ccccn1	7	-8	-8
C[C@H](CO)N1C[C@H](C)[C@H](CN(C)C(=O)Nc2ccccc2)Oc2ncc(C#Cc3ccccc3)cc2C1=O	-5	·	-1
O=C(N/N=C/c1cc(Br)cs1)c1ccccc1O	-22	-33	-6
C[C@H]1CN([C@@H](C)CO)C(=O)c2cccc(NC(=O)CCCCCC(=O)Nc3ccccc3N)c2O[C@@H]1CN(C)S(=O)(=O)c1ccc(Cl)cc1	35	2	0
SMILES	T cruzi HTS	INS-1E rescue	A1 apoptosis 2
Cc1noc(C)c1S(=O)(=O)Nc1ccc2c(c1)C(=O)N([C@@H](C)CO)C[C@H](C)[C@@H](CN(C)Cc1ccc(C(F)(F)F)cc1)O2	65*	-8	·
C[C@H](CO)N1C[C@H](C)[C@@H](CN(C)Cc2ccc(-c3ccccc3)cc2)Oc2c(NC(=O)NC3CCCCC3)cccc2C1=O	68*	-19	·
C[C@H](CO)N1C[C@H](C)[C@@H](CN(C)Cc2ccccc2)Oc2ccc(NC(=O)Nc3ccc4c(c3)OCO4)cc2CC1=O	·	·	-1
O=C(CCCCCCC(=O)Nc1ccccc1O)N/N=C/c1cc(Br)cs1	-6	10	1
Cc1ccc(S(=O)(=O)Nc2ccc3c(c2)CC(=O)N([C@H](C)CO)C[C@@H](C)[C@H](CN(C)Cc2ccccc2)O3)cc1	67*	0	·
Cc1noc(C)c1S(=O)(=O)Nc1ccc2c(c1)C(=O)N([C@H](C)CO)C[C@H](C)[C@H](CN(C)Cc1ccc(Cl)c(Cl)c1)O2	?	-15	0
C[C@@H]1CN([C@H](C)CO)C(=O)c2cccc(NC(=O)CCCCCC(=O)Nc3ccccc3N)c2O[C@@H]1CN(C)Cc1ccc(-c2ccccc2)cc1	?	7	0
C[C@H](CO)N1C[C@H](C)[C@@H](CN(C)CC2CCCCC2)Oc2c(NC(=O)c3ccncc3)cccc2C1=O	57*	-6	·
C[C@H]1CN([C@@H](C)CO)C(=O)Cc2cc(NC(=O)Nc3cccc4ccccc34)ccc2O[C@@H]1CN(C)Cc1ccccc1	58*	-16	·
C[C@@H]1CN([C@@H](C)CO)C(=O)Cc2cc(NS(=O)(=O)c3ccc(Cl)cc3)ccc2O[C@@H]1CN(C)S(=O)(=O)c1ccccc1	47	10	1
C[C@H](CO)N1C[C@H](C)[C@H](CN(C)S(=O)(=O)c2ccc(F)cc2)Oc2c(NS(=O)(=O)c3ccc(F)cc3)cccc2C1=O	61*	-5	1
O=C(CCCCCCC(=O)Nc1ccccc1O)N=NC=C1C=CN(O)C=C1	1	3	0
Cc1ccc(O)c(/C=N/NC(=O)CCCCCCC(=O)Nc2ccccc2O)c1	·	·	-1
COc1ccc(NC(=O)Nc2ccc3c(c2)CC(=O)N([C@@H](C)CO)C[C@H](C)[C@H](CN(C)Cc2ccc(-c4ccccc4)cc2)O3)cc1	71*	-65	-1
C[C@H]1CN([C@@H](C)CO)C(=O)Cc2cc(NC(=O)Cc3ccccc3)ccc2O[C@@H]1CN(C)Cc1ccc(C(F)(F)F)cc1	58*	-6	0
C[C@@H]1CN([C@H](C)CO)C(=O)c2cccc(NC(=O)Nc3cccc4ccccc34)c2O[C@@H]1CN(C)Cc1ccc2c(c1)OCO2	-13	-17	-1
C[C@H](CO)N1C[C@H](C)[C@H](CN(C)Cc2ccc(C(=O)Nc3ccccc3N)cc2)Oc2ccc(NC(=O)C3CC3)cc2CC1=O	63*	32	·
C[C@@H]1CN([C@H](C)CO)C(=O)Cc2cc(NC(=O)Nc3ccc(F)cc3)ccc2O[C@@H]1CN(C)Cc1ccc(-c2ccccc2)cc1	61*	-29	·
CC(C)(C)OC(=O)NC/C=N/NC(=O)CCCCCCC(=O)O	-17	11	1

Source: PubChem
